Among the data in ChEMBL document CHEMBL1153776, “Synthesis and immunosuppressive activity of cyclolinopeptide A analogues containing homophenylalanine” (Eur J Med Chem, 2009) are Activity values, retold here.

One series relates to B. In words: Immunosuppressive effect on CBA mouse B cells assessed as inhibition of mitogen-induced proliferation after 3 days by MTT assay. The class given is functional, cell-based.
In series [1] the test system is Splenocyte. In words: Immunosuppressive activity against sheep erythrocytes-induced humoral immune response in CBA mouse splenocyte assessed as inhibition antibody forming cells after 4 days. The class given is functional, cell-based. The method in brief: (§1)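 Donor CBA mice (12-week-old, both sexes) sensitized with 0.2 ml of 1% SRBC suspension; spleens harvested four days later, erythrocytes lysed with 0.83% ammonium chloride. Splenocytes (5 ×10⁶/ml/well) cultured with SRBC (0.1 ml of 0.005% suspension) plus peptides (DMSO, then medium). After four days, antibody-forming cells counted; mean AFC numbers from quadruplicate wells ± SE.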

For series [2], the system named is Splenocyte. The series can be described thus: Immunosuppressive activity against sheep erythrocytes-induced humoral immune response in CBA mouse splenocyte assessed as inhibition antibody forming cells at 100 ug/ml after 4 days. The class given is functional. Further details: scale not given: the % may be the effect or the level left. An outline of the steps: as §1

Another series concerns T-cell. The series can be described thus: Immunosuppressive effect on CBA mouse T cells assessed as inhibition of mitogen-induced proliferation at 100 ug/ml after 3 days by MTT assay. The class given is functional, cell-based.
Series [3] in a line: Toxicity in mouse WEHI164 clone 13 cells at 100 ug/ml after 24 hrs by MTT assay. The settings on record: wehi-164, 24 h. The method in brief:
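WEHI 164.13 cells exposed 24 h to peptides (DMSO then culture medium) or DMSO control solutions. Viability measured by MTT colorimetric method and expressed as percentage of OD relative to matching solvent dilutions (taken as 100%). Student's t-test for statistics.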
(In general: Formazan colour is commonly taken as a measure of viable cells.)

Active and inactive are the calls of the source. The rule behind the calls is not given here. Non-standard residues stand in square brackets, D forms with d. Residues, ends and D or L forms follow the SMILES beside them. hPhe = N[C@@H](CCc1ccccc1)C(=O)O

For the compound `CC[C@H](C)[C@@H]1NC(=O)[C@H](CC(C)C)NC(=O)[C@H](CCc2ccccc2)NC(=O)[C@H](CCc2ccccc2)NC(=O)[C@@H]2CCCN2C(=O)[C@@H]2CCCN2C(=O)[C@H](C(C)C)NC(=O)[C@H](CC(C)C)NC(=O)[C@H]([C@@H](C)CC)NC1=O` (cyclo(IILVPP[hPhe][hPhe]L)), the outcome in the series on B and in the series with Splenocyte [1] was Active.

`CC[C@H](C)[C@@H]1NC(=O)[C@H](CC(C)C)NC(=O)[C@H](Cc2ccccc2)NC(=O)[C@H](CCc2ccccc2)NC(=O)[C@@H]2CCCN2C(=O)[C@@H]2CCCN2C(=O)[C@H](C(C)C)NC(=O)[C@H](CC(C)C)NC(=O)[C@H]([C@@H](C)CC)NC1=O` (cyclo(FLIILVPP[hPhe])): the Activity with Splenocyte [2] amounted to 94.5%. In the series on T-cell, the outcome was Active.

`CC[C@H](C)[C@@H]1NC(=O)[C@H](CC(C)C)NC(=O)[C@H](CCc2ccccc2)NC(=O)[C@H](Cc2ccccc2)NC(=O)[C@@H]2CCCN2C(=O)[C@@H]2CCCN2C(=O)[C@H](C(C)C)NC(=O)[C@H](CC(C)C)NC(=O)[C@H]([C@@H](C)CC)NC1=O` (cyclo(F[hPhe]LIILVPP)): the Activity in the series on Splenocyte [2] was found to be 92%; in series [3] it was 47.19%. In addition, in the series with B, the result was Active.
